ChEMBL document CHEMBL1147882, “In vitro efficiency of new acridyl derivatives against Plasmodium falciparum” (Bioorg Med Chem, 2007)

Columns and labels:
Assay type in all cases: functional, organism-based
Plasmodium falciparum [1] = assay: Antimalarial activity against chloroquine-resistant Plasmodium falciparum Bre1 by hypoxanthine uptake
How it was run: (§1)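 Synchronous parasites diluted in A-positive human erythrocytes with RPMI 1640 + 10% human serum, 25 mM HEPES, 25 mM NaHCO₃, to 0.2 parasitemia and 1.5 hematocrit. Added to wells predosed with drug, 0.06 to 200 µM in triplicate. 1 µCi [³H]hypoxanthine per well, 42 h at 37 °C. Incorporated radioactivity counted by scintillation. IC50 from non-linear regression of log-dose/response versus drug-free controls.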

Plasmodium falciparum [2] = assay: Antimalarial activity against chloroquine-sensitive Plasmodium falciparum 3D7 by hypoxanthine uptake; how it was run: as §1
Plasmodium falciparum [3] = assay: Antimalarial activity against chloroquine-resistant Plasmodium falciparum FCR3 by hypoxanthine uptake; how it was run: as §1
Plasmodium falciparum [4] = assay: Antimalarial activity against chloroquine-resistant Plasmodium falciparum W2 by hypoxanthine uptake; how it was run: as §1

Structure (SMILES)	IC50 (Plasmodium falciparum [1]) [nM]	IC50 (Plasmodium falciparum [2]) [nM]	IC50 (Plasmodium falciparum [3]) [nM]	IC50 (Plasmodium falciparum [4]) [nM]
COc1ccc2nc3cc(Cl)ccc3c(NCCCCCCN)c2c1	170	130	200	180
COc1ccc2nc3cc(Cl)ccc3c(NCCCCCCNC(=O)CCCNC(=O)CN)c2c1	620	890	810	830
COc1ccc2nc3cc(Cl)ccc3c(NCCCCCCNC(=O)CCN)c2c1	1260	910	1250	1250
N=C(N)NCCCC(N)C(=O)NCC(=O)NCCCCCCNC(=O)c1c2ccccc2nc2ccccc12 (configuration not stated)	47600	42000	42500	43600
COc1ccc2nc3cc(Cl)ccc3c(NCCCCCCNC(=O)CCCNC(=O)CNC(=O)C(N)CCCNC(=N)N)c2c1 (configuration not stated)	500	840	670	820
COc1ccc2nc3cc(Cl)ccc3c(NCCCCCCNC(=O)CCNC(=O)CCNC(=O)C(N)CCCNC(=N)N)c2c1 (configuration not stated)	860	3320	860	940
N=C(N)NCCCC(N)C(=O)NCC(=O)NCCCCCCCC(=O)Nc1c2ccccc2nc2ccccc12 (configuration not stated)	28700	27100	27200	30500
COc1ccc2nc3cc(Cl)ccc3c(NCCCCCCNC(=O)CCCN)c2c1	180	190	540	570
